pIC50, pKi: −log10 of the molar value. Active and inactive are the calls of the source. No cut-off for these calls is given here.

This note sets out measurements from ChEMBL document CHEMBL4680104, “Structure-Based Optimization of Small-Molecule Inhibitors for the β-Catenin/B-Cell Lymphoma 9 Protein-Protein Interaction” (J Med Chem, 2018).

Assay [1] concerns the target T1, beta-catenin-B-cell lymphoma 9 protein complex (Homo sapiens, UniProt P35222).
T1 sequence (P35222 whole entry): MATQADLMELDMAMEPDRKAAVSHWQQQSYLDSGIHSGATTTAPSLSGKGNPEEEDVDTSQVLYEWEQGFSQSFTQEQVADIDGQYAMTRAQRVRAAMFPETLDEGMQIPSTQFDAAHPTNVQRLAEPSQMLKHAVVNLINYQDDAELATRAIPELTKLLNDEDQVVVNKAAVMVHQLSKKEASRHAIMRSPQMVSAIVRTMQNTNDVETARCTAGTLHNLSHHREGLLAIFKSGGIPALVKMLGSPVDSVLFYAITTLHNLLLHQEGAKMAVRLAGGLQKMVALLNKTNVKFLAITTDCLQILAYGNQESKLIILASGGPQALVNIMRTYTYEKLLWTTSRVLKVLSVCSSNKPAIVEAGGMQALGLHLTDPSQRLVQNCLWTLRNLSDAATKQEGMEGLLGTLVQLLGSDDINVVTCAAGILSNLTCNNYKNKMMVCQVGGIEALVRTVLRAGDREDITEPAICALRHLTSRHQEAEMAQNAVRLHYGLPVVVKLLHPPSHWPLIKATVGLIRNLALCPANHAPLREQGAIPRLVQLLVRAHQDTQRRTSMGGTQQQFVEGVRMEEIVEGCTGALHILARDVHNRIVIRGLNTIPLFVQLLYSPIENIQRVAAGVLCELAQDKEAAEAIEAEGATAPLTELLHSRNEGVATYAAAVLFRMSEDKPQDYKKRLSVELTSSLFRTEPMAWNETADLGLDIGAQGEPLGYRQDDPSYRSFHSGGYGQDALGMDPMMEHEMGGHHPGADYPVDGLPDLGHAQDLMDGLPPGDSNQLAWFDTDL
T1 sequence (O00512 whole entry): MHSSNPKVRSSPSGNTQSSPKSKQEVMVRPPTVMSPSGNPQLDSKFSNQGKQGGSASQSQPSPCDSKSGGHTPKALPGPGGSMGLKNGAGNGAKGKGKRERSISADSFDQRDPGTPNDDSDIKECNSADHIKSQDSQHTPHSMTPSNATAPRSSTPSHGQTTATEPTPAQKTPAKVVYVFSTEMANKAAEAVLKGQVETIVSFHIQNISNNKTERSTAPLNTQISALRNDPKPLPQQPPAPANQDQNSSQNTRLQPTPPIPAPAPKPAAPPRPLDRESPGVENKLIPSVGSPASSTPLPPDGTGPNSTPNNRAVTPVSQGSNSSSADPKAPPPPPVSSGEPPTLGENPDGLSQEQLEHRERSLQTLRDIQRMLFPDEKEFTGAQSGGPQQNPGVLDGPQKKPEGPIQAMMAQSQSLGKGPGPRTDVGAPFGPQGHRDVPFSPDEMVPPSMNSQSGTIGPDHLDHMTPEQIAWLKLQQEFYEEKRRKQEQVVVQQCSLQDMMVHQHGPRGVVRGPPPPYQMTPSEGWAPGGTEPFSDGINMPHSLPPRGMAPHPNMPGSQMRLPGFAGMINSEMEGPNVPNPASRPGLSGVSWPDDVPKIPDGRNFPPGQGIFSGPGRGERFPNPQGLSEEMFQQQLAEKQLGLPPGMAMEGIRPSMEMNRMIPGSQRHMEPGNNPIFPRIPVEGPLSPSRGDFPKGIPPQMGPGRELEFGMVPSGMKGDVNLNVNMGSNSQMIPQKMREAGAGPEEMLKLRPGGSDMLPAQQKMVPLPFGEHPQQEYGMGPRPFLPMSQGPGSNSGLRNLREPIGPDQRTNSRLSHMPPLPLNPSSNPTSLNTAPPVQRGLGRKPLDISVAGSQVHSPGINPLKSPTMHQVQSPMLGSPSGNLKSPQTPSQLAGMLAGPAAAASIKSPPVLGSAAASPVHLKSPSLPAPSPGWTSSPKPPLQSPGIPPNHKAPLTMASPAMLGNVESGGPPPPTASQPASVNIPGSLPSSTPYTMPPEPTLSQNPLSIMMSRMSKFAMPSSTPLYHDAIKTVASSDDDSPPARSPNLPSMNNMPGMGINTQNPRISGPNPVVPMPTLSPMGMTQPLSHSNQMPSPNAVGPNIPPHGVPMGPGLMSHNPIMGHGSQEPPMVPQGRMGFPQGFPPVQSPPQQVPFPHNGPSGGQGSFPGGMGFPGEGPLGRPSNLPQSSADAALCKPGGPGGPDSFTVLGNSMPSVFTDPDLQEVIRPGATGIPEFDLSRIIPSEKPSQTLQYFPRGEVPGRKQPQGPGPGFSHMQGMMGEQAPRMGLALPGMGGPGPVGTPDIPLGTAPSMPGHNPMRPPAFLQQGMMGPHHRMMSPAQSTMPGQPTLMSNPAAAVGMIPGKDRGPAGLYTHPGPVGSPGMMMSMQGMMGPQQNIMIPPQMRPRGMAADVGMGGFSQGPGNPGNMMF
Kind of assay: Inhibition of protein interaction between C-terminal 6x-histidine tagged full-length beta-catenin (1 to 781 residues) (unknown origin)/N-terminal biotinylated human BCL9 ( 350 to 375 residues) incubated for 1 hr by Alpha-screen competitive inhibition assay. Type of assay: protein-complex assay. An outline of the steps:
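Full-length β-catenin (residues 1–781) with a C-terminal His6 tag was expressed in E. coli BL21(DE3) after IPTG induction at 20 °C. It was purified by Ni-NTA, anion-exchange and size-exclusion chromatography. For the assay, 40 nM β-catenin was preincubated for 30 min at 4 °C with 5 nM biotinylated BCL9 or 10 nM biotinylated E-cadherin. Inhibitor was then added for 1 h at 4 °C, followed by 10 μg/mL donor and acceptor beads for 1 h at 4 °C. IC50 was obtained by nonlinear fit and converted to Ki by the Nikolovska-Coleska method. Triplicate, mean ± SD.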

Assay [2] deals with T1, beta-catenin-B-cell lymphoma 9 protein complex. Description: Inhibition of protein interaction between beta-catenin (unknown origin)/BCL9 in human SW480 cells transfected with beta-catenin assessed as reduction in Wnt/beta-catenin transactivation incubated for 24 hrs by Wnt-responsive TOP-Flash luciferase reporter assay. Type of assay: cell-based. In general terms: Reporter assays use an easily measured gene product as a stand-in for the process of interest.

The target of assay [3] is T2, beta-catenin-B-cell lymphoma 9 protein complex (Homo sapiens) (UniProt P35222+O00512). Kind of assay: Inhibition of protein interaction between beta-catenin (unknown origin)/BCL9 in HEK293 cells transfected with beta-catenin assessed as reduction in Wnt/beta-catenin transactivation incubated for 24 hrs by Wnt-responsive FOP-Flash luciferase reporter assay. The format is cell-based. The procedure, abridged: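 HEK293 cells were cotransfected using FuGENE6 with 45 ng TOPFlash or FOPFlash reporter, 135 ng pcDNA3.1-β-catenin and 20 ng pCMV-RL normalization reporter. After 24 h in DMEM with 10% FBS at 37 °C, inhibitors or DMSO were added for 24 h. Reporter activity was read with a dual luciferase system, normalized, and compared with DMSO-treated cells. Triplicate.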

Assay [4] has as its target T2, beta-catenin-B-cell lymphoma 9 protein complex (Homo sapiens). Kind of assay: Inhibition of protein interaction between beta-catenin (unknown origin)/BCL9 in human HEK293 cells transfected with beta-catenin assessed as reduction in Wnt/beta-catenin transactivation incubated for 24 hrs by Wnt-responsive FOP-Flash luciferase reporter assay.

On to `Cl.Cl.O=C(Nc1ccc(O[C@H]2CCNC2)c(-c2ccc(F)cc2)c1)c1ccc(O[C@H]2CCNC2)c(-c2ccc3cc(F)ccc3c2)c1`, for which the negative logarithm of the Ki (pKi) – broadly, −log10 of the Ki, conventionally taken in molar units – in assay [1] is 5.89. Also, the pIC50 (usually the negative decadic logarithm of the IC50, by convention in mol/L) in assay [2] was 4.92. The inhibition result in assay [3] and in assay [4] was “Active” in each case.
In assay [1], `Cl.Cl.O=C(Nc1ccc(O[C@H]2CCNC2)c(-c2ccc(F)cc2)c1)c1ccc(O[C@H]2CCNC2)c(-c2ccc3ccsc3c2)c1` had a pKi of 5.89. In assay [2], the pIC50 is 5.92. Further, the inhibition result in assay [3] and in assay [4] was “Active” each time.
Take `Cl.Cl.O=C(Nc1ccc(O[C@@H]2CCNC2)c(-c2cccc(-c3nn[nH]n3)c2)c1)c1ccc(O[C@H]2CCNC2)c(-c2ccc(F)c(F)c2)c1`: the pIC50 in assay [2] is 4.60. For the same molecule, the inhibition result in assay [3] and in assay [4] was “inactive” each time.
Consider `Cl.Cl.O=C(Nc1ccc(O[C@H]2CCNC2)c(-c2ccc(F)cc2)c1)c1ccc(O[C@H]2CCNC2)c(-c2ccc(F)c(F)c2)c1`, for which the pKi in assay [1] is 5.68. The negative-log IC50 (pIC50) in assay [2] is 5.54. Besides, the inhibition result in assay [3] and in assay [4] was “Active” throughout.
As to `Cc1cc(F)ccc1-c1cc(NC(=O)c2ccc(O[C@H]3CCNC3)c(-c3ccc(F)c(F)c3)c2)ccc1O[C@H]1CCNC1.Cl.Cl`, the pKi in assay [1] is 5.46. Also, in assay [2], the pIC50 was 5.70. Further, the inhibition entry in assay [3] and in assay [4] was “Active” each time.
In the case of `Cl.Cl.O=C(Nc1ccc(O[C@H]2CCNC2)c(-c2ccc(F)cc2)c1)c1ccc(O[C@H]2CCNC2)c(C2CCC(C(F)(F)F)CC2)c1` (some centres not stated), the pKi in assay [1] is 5.38. Moreover, the pIC50 in assay [2] was 5.00. Also, the inhibition result in assay [3] and in assay [4] was “Active” throughout.
`Cl.Cl.O=C(Nc1ccc(O[C@H]2CCNC2)c(-c2ccc(F)cc2)c1)c1cnc(O[C@H]2CCNC2)c(-c2ccc(F)c(F)c2)c1` showed a pKi in assay [1] of 5.06. In addition, in assay [2], the pIC50 was 5.23. Also, the inhibition entry in assay [3] and in assay [4] was “Active” in each case.
